In ChEMBL document CHEMBL1132485, “Synthesis and biological evaluation of a potent E-selectin antagonist” (J Med Chem, 1999):
Several values for one entry are separate records, joined by “and”; a condition that tells them apart may be missing. Equal entries are not always repeated.

What was measured:
E-selectin [1] = molecular target: T1, E-selectin (Homo sapiens, UniProt P16581); assay: In vitro inhibitory activity against Selectin E measured by sLex(static cell free ligand binding assay)
T1 sequence (P16581 whole entry): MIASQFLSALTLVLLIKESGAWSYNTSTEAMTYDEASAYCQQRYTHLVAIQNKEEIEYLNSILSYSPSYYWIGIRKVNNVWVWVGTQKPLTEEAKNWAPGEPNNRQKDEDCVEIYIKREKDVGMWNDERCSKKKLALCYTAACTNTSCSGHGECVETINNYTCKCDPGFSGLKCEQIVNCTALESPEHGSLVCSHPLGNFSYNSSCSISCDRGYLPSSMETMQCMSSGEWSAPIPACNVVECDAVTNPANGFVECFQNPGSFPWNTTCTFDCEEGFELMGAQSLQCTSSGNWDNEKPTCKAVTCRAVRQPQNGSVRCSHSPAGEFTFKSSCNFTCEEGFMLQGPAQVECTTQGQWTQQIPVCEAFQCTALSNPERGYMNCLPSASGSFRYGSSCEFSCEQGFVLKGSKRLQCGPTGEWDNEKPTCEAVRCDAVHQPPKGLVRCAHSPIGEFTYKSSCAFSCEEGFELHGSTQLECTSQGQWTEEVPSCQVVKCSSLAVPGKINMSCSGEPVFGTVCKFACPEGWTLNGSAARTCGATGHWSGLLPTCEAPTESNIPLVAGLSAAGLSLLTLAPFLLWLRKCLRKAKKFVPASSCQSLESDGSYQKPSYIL
Summary of the method: (§1)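 Cell-free competitive binding assay in which immobilized E-selectin is incubated with a multivalent polylysine/sialyl Lewis^a conjugate and then treated with test compounds. The sLe^x tetrasaccharide is run as a reference on every plate. Relative IC50 is IC50(test)/IC50(sLe^x) from the same plate. Data come from three separate assays.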

Mus musculus = species on record: Mus musculus; assay: Inhibitory effect in a thioglycollate induced peritonitis model of acute inflammation in mice; type: functional
E-selectin [2] = molecular target: T1, E-selectin; assay: In vitro inhibitory activity against Selectin E; summary of the method: as §1
[3] = molecular target: T2, E-selectin (Homo sapiens) (UniProt P16581); assay: Ratio of IC50 of compound to IC50 of sLex; type: functional; summary of the method: as §1
T2 sequence (whole entry): T1 sequence (P16581 whole entry)

IC50 (E-selectin [1])	IC50 (E-selectin [2])	Relative IC50 [3]	SMILES	ED50 (Mus musculus) [mg/kg]
1180 µM and 889 µM and 1310 µM and 1130 µM			COC(=O)CCCCCCCCO[C@@H]1C[C@@H](CO)[C@@H](O[C@@H]2O[C@@H](O)[C@H](O)[C@H](O[C@]3(C(=O)O)C[C@@H](O)[C@@H](NC(C)=O)[C@H]([C@H](O)[C@H](O)CO)O3)[C@@H]2O)[C@H](O[C@@H]2O[C@@H](C)[C@@H](O)[C@H](O)[C@@H]2O)[C@@H]1NC(C)=O	
	33 µM and 24 µM and 51 µM and 36 µM	0.031 [middle of 4 runs]	C[C@@H]1O[C@@H](O[C@@H]2[C@H](CO)OCC[C@H]2O[C@@H]2O[C@@H](CO)[C@H](O)C(O[C@@H](CC3CCCCC3)C(=O)[O-])[C@@H]2O)[C@@H](O)[C@@H](O)[C@@H]1O.[Na+] (some centres undefined)	15
